# Only some compounds are listed: those with a hit (about 1.8% of all), similar ones and a draw of the others.
# Autophagy mod: autophagy modulation, high-content screen. MEF GFP-LC3 puncta imaging; test concentration mostly 10 µM. calls only at 10 µM (by protocol). 190,000 compounds, 0.98% hits. AID 463193;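 active means percentage of spot-positive cells more than 3 SD above its plate mean, without a fluorescence outlier flag or 80% toxicity; inconclusive means no clear call, values can overlap the other calls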;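 further: spot-positive cell cutoff set from DMSO-treated cells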
# TNAP inh no acc: inhibitors of human TNAP without phosphate acceptor. purified TNAP, CDP-star luminescence, 30 min. inhibition, % at 20 µM. 200,000 compounds, 0.26% hits. P05186;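 active means tissue-nonspecific alkaline phosphatase inhibition above about 50% at 20 µM in the single-dose screen, limit read from the data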;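 further: 0% = DMSO negative control and 100% = EDTA positive control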
# Target sequence (P05186 whole entry, looked up): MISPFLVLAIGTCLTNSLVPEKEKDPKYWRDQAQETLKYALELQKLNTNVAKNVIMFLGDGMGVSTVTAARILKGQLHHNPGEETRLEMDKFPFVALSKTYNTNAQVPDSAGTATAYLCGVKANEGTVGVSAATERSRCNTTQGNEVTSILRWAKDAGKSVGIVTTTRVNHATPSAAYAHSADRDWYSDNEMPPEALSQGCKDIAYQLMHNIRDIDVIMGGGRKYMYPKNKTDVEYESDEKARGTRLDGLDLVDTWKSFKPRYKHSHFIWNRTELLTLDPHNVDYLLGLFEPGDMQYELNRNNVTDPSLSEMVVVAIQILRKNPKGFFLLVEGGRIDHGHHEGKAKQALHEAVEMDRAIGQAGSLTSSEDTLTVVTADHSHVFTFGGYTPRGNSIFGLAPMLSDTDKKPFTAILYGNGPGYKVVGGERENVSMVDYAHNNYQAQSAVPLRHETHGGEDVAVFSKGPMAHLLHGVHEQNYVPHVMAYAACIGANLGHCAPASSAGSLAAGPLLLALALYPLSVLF
# p47phox inh: p47phox (human) inhibition; p47phox/p22phox peptide binding, fluorescence polarization, 2 h; 220,000 compounds, 0.53% hits; P14598; inhibition, % at 24.7 µM;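 active means inhibition above about 30%, limit read from the data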;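 further: 0% = p47phox with labelled peptide and 100% = labelled peptide alone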
# TNAP inh hiacc: blocks human TNAP under high phosphate acceptor concentration | P05186 | purified TNAP, CDP-star luminescence, 1 M DEA | inhibition, % at 20 µM | 200,000 compounds, 0.03% hits | AID 1135;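 active means over 50% inhibition of tissue-nonspecific alkaline phosphatase at 20 µM in the single-dose screen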;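 further: plate controls were DMSO wells for no effect and EDTA-quenched wells as full inhibition for full effect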
# Ins promoter up: MIN6 insulin promoter up-regulation; 190,000 compounds, 0.3% hits; z-score at 5 µM; MIN6 insulin promoter-GFP reporter, high-content imaging; stronger effect = higher value;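 active means z-score above 3 at 5 µM with at least 500 cells counted in the well; inconclusive means wells under 500 cells, flagged as cytotoxic or low count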
# TNAP act hi DEA: increases human TNAP activity under high phosphate acceptor concentration; P05186; purified TNAP, CDP-star luminescence, 1 M DEA, 30 min; stronger effect = higher value; 0 = EDTA background, 1 = DMSO-only activity; activation factor at 20 µM; 200,000 tested, under 10 active; AID 1136;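 active means activation factor at least 2 at 20 µM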
#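 Control set: EDTA negative control, DMSO positive control / Assay system: human TNAP / Quantity: TNAP 1/800 final / Evaluation: TNAP activation factor scaled between EDTA and DMSO control wells / Measured by: luminescent substrate turnover signal / Compound dosing: one dose, 20 µM / Times: 30 min enzyme reaction at room temperature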
# The depositor's hits bear a star; i = inactive; ? = inconclusive; . = not tested or not shown; + = active, no number.
SMILES,Autophagy mod,TNAP inh no acc,p47phox inh,TNAP inh hiacc,Ins promoter up,TNAP act hi DEA
O=c1c2ccccc2sn1-c1ccc(S(=O)(=O)N2CCCC2)cc1,i,0.4,30.5*,-7.7,0.96,1.1
CC1(C)Oc2ccc(C(=O)NC3CCCC3)cc2N(CC(=O)N2CCOCC2)C1=O,+,-5.3,2.7,-0.2,0.64,1
O=S(=O)(Nc1nc2ccccc2nc1NCC1CCCO1)c1cc(Cl)ccc1Cl (stereo unspecified),.,.,-10.5,.,-0.21,.
CCOc1cc(/C=N/N=C(N)N)ccc1OCc1ccc(Cl)cc1,i,-8.5,76.6*,-5.4,0,1.1
O=[N+]([O-])c1cc(C(F)(F)F)ccc1N1CCCC(O)C1 (stereo unspecified),i,-4.3,-2.3,-0.8,0.32,1
Cc1cc(C)c2c(N=NN(C)C)[nH]nc2n1,i,52.4*,-13.3,-1.5,.,1
O=[N+]([O-])c1ccc(/C=N/NC2=NS(=O)(=O)c3ccccc32)cc1,i,1.5,-8.2,6.0,-0.34,0.9
O=C(N/N=C/C=C/c1ccccc1[N+](=O)[O-])c1cc(-c2ccccc2)n[nH]1,i,64.0*,5.1,6.8,0.39,0.9
COc1ccc(CCN2C(=O)c3cccc4c(C(=O)N5CCCCC5)ccc(c34)C2=O)cc1OC,+,-12.2,-4.8,4.2,0.08,1
Cn1c(=O)[nH]c(=O)c2c1nc(N1CCNCC1)n2Cc1cccc2ccccc12,i,-3.5,-1.2,-2.6,-1.07,1
COc1cc(C)nc(N2CCCC(C(=O)Nc3ccccc3Br)C2)n1 (stereo unspecified),i,-8.9,3.2,-7.6,0.49,1.1
CCOc1cc(NC(=O)c2ccccn2)c(OCC)cc1NC(=O)c1ccc(C)cc1,i,-1.9,-1.8,3.7,0.16,1
CCOC(=O)c1sc(NN=C(C(=O)OC)C(=O)OC)c(C(=O)OCC)c1C,i,-11.0,-19.1,30.0,-0.07,0.7
CCOC(=O)N1CCc2c(sc3nc4n(c(=O)c23)N=C(c2ccc(OC)cc2)CS4)C1,.,.,37.9*,.,-0.31,.
O=C(Nc1ccccc1Oc1ccccc1)c1ccccc1F,i,-7.2,-0.5,-3.4,-0.56,1
CCOc1ccc(/C=N/NC(=O)c2cc(-c3cccn3C)n[nH]2)cc1,i,79.1*,2.2,7.4,-0.28,0.9
COc1ccc(Oc2cc(C(F)(F)F)nc(N(C)C)n2)cc1,i,-12.9,-5.8,-5.0,-0.14,1.1
O=C(CNC(=O)c1ccc(Cl)cc1)NCC(F)(F)F,i,-0.1,-4.4,-6.9,-0.26,1.1
COCCNC(=O)NC12CC3(C)CC(C)(CC(C)(C3)C1)C2,i,-4.7,0.1,1.4,-1.27,1
CC(C(=O)Nc1ccc2c(c1)OCCO2)N(C)Cc1c(F)cccc1Cl (stereo unspecified),+,-12.4,-10.2,-0.7,-0.29,1
Fc1ccc(-c2n[nH]c(=S)n2/N=C/c2c[nH]c3ccccc23)cc1,i,-52.2,-6.9,3.0,1.33,1
Cn1c(CC(=O)c2ccc(Br)cc2)[n+](C)c2ccccc21,+,-2.8,9.8,-2.1,-0.12,1
COc1cc2c(cc1OC)C(c1ccc(-c3cc(Cl)ccc3Cl)o1)=NCC2,i,-1.6,50.8*,-0.2,-0.18,1
COc1ccc(OC)c(N/C(C)=C/C(=O)c2ccc(Br)cc2)c1,i,-19.1,-3.0,-3.8,0.58,1
O=C(CS(=O)(=O)Cc1ccccc1)Nc1nc2ccccc2s1,i,-12.3,56.0*,-1.5,-0.12,1
SMILES,Autophagy mod,TNAP inh no acc,p47phox inh,TNAP inh hiacc,Ins promoter up,TNAP act hi DEA
C=CCn1c(N2CCN(c3ccc(OC)cc3)CC2)nc2c1c(=O)[nH]c(=O)n2C,i,-7.6,-2.6,-5.6,-0.84,1.1
CN(C)S(=O)(=O)c1ccc(NC(=O)COC(=O)CC2CC3CCC2C3)cc1 (stereo unspecified),i,-5.8,-5.8,-5.0,-0.05,1.1
Brc1ccc(-c2ccc(/C=N/Nc3nc(N4CCOCC4)nc(N4CCOCC4)n3)o2)cc1,+,-4.4,0.4,-1.8,0.14,1
CC1=C(C(=O)N2CCOCC2)C(c2ccc(OC(F)F)cc2)NC(=S)N1c1ccccc1 (stereo unspecified),+,-10.2,-4.4,-3.9,-0.42,1
COc1cc(NC(=O)C/C(C)=N/NC(=O)C(OC)c2ccccc2)c(OC)cc1Cl (stereo unspecified),i,-4.9,-10.5,-4.9,-0.02,1
COc1ccc(-c2[nH]n(-c3ccc([N+](=O)[O-])cc3)c(=O)c2C=NCc2ccccc2)cc1,+,-4.6,-25.2,2.1,.,1
CCCN1C(=O)/C(=C/c2c(NCCCOCC)nc3c(C)cccn3c2=O)SC1=S,+,12.8,-54.2,0.9,5.71*,1
CC(=O)NC(Cc1ccc(C)cc1)C(=O)NC1CCN(C(=O)c2ccc([N+](=O)[O-])cc2)CC1 (stereo unspecified),i,-5.4,-11.0,-1.8,0.09,1
Fc1ccccc1COc1ccc2ccccc2c1CNc1nn[nH]n1,i,6.4,0.3,-3.7,0.36,1
COc1cc2c(cc1OC)C(c1ccc(-c3ccc(Cl)cc3Cl)o1)=NCC2,i,-7.4,-9.4,-0.9,-1.35,1
COc1ccc(C)cc1NC(=O)COC(C)=O,i,-8.2,-1.0,-1.7,3.48*,1
CC1CCCC(NC(=O)COC(=O)c2ccccc2[N+](=O)[O-])C1C (stereo unspecified),+,-18.4,42.7*,-3.5,0.44,1
CC(NS(C)(=O)=O)C(c1cccs1)N1CCN(C)CC1 (stereo unspecified),i,-3.3,-9.5,0.8,1.07,1
CC(C)N1CCc2c(sc(NC(=O)c3nc4ccccc4s3)c2C(N)=O)C1,i,-4.3,-37.8,4.5,0.29,1
COC(=O)[C@@H]1CC[C@H](C)[C@@H](c2ccc(C)cc2)N1C(=O)c1ccc(/C=N/OCC[C@@H]2C=C[C@H](OC(C)=O)[C@@H](COC(C)=O)O2)cc1,i,-6.6,-8.8,-5.9,-0.23,1.1
Cc1cc(C)cc(Nc2nc3c([nH]2)c(=O)n(C)c(=O)n3C)c1,i,-10.2,-6.2,-2.4,0.72,1
CCN1CCN(Cc2ccc(NC(=O)c3ccc(C)c(NC(=O)c4c[nH]c5cc(C(F)(F)F)ccc5c4=O)c3)cc2C(F)(F)F)CC1,.,.,73.1*,.,?,.
Cn1cccc1-c1cc(C(=O)O)[nH]n1,.,69.6*,7.4,1.9,.,1
O=C(CCN1C(=O)C2CCCCC2C1=O)Nc1ccc(F)c(F)c1F (stereo unspecified),+,-12.5,1.9,-6.5,1.21,1.1
Cc1ccc(S(=O)(=O)N2CCC(c3nc4c(nnn4Cc4ccccc4)c(=O)[nH]3)CC2)cc1,+,-6.5,0.1,-4.4,-0.71,1
CCCCOc1ccc(Br)cc1/C(C)=N/NC1=NCCN1,+,-5.4,-26.8,-0.8,.,1
N#CC1=C(N)Nc2ncnn2C1c1ccc(F)cc1 (stereo unspecified),i,-2.2,-22.3,-2.7,-0.02,1
CCSc1ccc(-c2ccc(C)cc2)nn1,i,-2.4,37.0*,0.2,0.52,1
CC1(C)CC(N=c2cc(-c3ccccc3)oc3ccc(Cl)cc23)CC(C)(C)N1,+,-0.6,-3.3,-1.7,?,1
